As usually defined, the Ki is the dissociation constant of the complex between target and ligand, obtained from inhibition or displacement. The low end stands for tighter binding, the high end for weaker binding. Usually pKb stands for −log10 of the Kb, conventionally taken in molar units.

The results in this text go back to ChEMBL document CHEMBL1629492 (Eur J Med Chem, 2010).

The target in experiment [1] is T1, Alpha-1B adrenergic receptor (Homo sapiens, UniProt P35368).
T1 sequence (P35368 whole entry): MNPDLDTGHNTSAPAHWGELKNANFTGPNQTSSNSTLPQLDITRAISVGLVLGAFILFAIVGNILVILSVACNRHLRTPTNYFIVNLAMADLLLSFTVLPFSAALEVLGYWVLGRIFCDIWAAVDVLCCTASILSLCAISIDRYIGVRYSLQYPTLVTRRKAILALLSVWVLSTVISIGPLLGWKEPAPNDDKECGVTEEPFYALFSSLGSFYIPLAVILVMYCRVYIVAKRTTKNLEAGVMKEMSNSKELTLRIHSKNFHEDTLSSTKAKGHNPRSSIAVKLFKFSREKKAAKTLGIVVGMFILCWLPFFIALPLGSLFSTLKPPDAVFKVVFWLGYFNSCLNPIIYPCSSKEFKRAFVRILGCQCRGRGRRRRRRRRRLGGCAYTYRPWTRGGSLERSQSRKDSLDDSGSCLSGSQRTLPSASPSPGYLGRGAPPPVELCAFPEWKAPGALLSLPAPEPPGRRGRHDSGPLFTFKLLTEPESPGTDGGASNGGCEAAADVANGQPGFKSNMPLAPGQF
Briefly: Displacement of [3H]prazosin from human Alpha-1B adrenoceptor expressed in CHO cells. Format: cell-based. The essentials:
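Membranes ([…], as printed) from CHO cells stably expressing the cloned human α1b subtype were incubated with 0.1–0.4 nM [³H]prazosin and competitor (1 pM up to the top concentration) in 50 mM Tris-HCl, pH 7.4, for 30 min at 25 °C. Non-specific binding was defined with phentolamine, and incubations ended by filtration. Ki was derived from IC50 by Cheng–Prusoff. Reported as pKi from 2–3 triplicate experiments.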

The target of experiment [2] is T2, Alpha-1B adrenergic receptor (Rattus norvegicus) (UniProt P15823).
T2 sequence (whole entry): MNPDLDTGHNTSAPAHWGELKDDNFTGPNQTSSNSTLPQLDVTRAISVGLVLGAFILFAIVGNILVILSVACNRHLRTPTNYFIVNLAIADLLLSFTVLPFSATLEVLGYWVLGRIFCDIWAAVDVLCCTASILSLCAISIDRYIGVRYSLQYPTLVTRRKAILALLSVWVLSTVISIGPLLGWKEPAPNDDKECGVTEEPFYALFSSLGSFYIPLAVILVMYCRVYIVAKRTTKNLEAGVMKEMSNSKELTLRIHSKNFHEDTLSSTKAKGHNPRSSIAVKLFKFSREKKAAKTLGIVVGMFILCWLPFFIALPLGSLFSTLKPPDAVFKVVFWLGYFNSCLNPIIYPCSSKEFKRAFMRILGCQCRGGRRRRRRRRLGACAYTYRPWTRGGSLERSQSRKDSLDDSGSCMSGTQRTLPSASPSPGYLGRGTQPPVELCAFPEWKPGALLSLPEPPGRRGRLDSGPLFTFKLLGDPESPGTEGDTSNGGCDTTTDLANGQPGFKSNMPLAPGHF
Description: Antagonist activity at Alpha-1B adrenoceptor in Wistar rat spleen assessed as phenylephrine induced contractions after 30 mins. Format: functional, tissue-based. A digest of the protocol: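 Spleen strips from male Wistar rats (275–300 g) were set up in a 20 mL bath of physiological salt solution (pH 7.4, 37 °C, 95% O2/5% CO2) under 1 g tension and equilibrated 2 h. Two cumulative phenylephrine curves were run, each followed by 30 min washing, then 30 min incubation with vehicle or antagonist before a third curve. Values are Schild pA2, or pKB where slopes were nonparallel; 4–6 experiments.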

The target in experiment [3] is T3, Alpha-1D adrenergic receptor (Rattus norvegicus) (UniProt P23944).
T3 sequence (whole entry): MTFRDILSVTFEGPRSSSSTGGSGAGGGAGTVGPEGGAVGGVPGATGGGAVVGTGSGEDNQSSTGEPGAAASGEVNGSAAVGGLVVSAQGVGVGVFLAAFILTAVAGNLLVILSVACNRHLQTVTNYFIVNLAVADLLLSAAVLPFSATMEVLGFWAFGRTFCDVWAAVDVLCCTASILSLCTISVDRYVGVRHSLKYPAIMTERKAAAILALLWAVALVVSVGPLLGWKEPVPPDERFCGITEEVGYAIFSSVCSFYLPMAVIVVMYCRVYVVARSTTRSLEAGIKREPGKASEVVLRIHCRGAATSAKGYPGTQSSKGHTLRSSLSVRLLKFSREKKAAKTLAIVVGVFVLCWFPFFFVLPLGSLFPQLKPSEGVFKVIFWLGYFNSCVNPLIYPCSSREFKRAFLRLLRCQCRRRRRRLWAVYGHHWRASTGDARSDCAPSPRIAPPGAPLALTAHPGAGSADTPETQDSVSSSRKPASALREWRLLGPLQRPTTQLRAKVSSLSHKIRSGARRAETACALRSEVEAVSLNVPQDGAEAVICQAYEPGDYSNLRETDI
The note with it: Wistar, Thoracic aorta.

Experiment [4] has as its target T4, Alpha-1D adrenergic receptor (Homo sapiens, UniProt P25100).
T4 sequence (P25100 whole entry): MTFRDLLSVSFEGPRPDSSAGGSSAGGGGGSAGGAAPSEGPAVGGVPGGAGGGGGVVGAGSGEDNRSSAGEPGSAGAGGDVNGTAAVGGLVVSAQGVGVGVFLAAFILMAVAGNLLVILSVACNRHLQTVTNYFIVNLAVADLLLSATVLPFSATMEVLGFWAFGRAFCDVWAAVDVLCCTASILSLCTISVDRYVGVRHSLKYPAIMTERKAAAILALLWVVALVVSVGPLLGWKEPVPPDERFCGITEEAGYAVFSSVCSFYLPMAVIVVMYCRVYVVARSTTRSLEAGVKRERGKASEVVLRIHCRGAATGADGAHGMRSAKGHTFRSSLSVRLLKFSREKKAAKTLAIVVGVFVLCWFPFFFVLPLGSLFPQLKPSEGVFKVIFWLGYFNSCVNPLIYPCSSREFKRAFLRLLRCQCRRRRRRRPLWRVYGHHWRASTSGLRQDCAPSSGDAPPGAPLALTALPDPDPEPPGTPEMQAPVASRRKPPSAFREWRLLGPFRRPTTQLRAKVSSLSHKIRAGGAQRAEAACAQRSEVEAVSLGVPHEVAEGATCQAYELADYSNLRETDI
Description: Displacement of [3H]prazosin from human Alpha-1D adrenoceptor expressed in CHO cells. Type of experiment: cell-based. The essentials:
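Membranes ([…], as printed) from CHO cells stably expressing the cloned human α1d subtype were incubated with 0.1–0.4 nM [³H]prazosin and competing drug (1 pM upward) in 50 mM Tris-HCl, pH 7.4, for 30 min at 25 °C. Phentolamine defined non-specific binding. IC50 was converted to Ki by Cheng–Prusoff. Reported as pKi from 2–3 triplicate experiments.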

Experiment [5] concerns the target T5, Alpha-1A adrenergic receptor (Rattus norvegicus) (UniProt P43140).
T5 sequence (whole entry): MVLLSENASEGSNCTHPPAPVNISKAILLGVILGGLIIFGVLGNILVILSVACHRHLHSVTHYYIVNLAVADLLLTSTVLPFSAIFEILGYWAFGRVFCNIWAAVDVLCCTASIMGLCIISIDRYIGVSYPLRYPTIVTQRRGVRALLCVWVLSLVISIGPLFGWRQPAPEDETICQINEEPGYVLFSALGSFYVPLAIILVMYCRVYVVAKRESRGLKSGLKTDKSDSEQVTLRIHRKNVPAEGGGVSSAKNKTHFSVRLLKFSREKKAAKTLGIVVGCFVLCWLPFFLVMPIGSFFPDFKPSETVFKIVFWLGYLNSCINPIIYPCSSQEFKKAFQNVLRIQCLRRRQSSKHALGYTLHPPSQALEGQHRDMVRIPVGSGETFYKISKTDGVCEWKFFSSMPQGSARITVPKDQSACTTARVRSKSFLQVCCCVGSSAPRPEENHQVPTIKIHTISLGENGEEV
Briefly: Antagonist activity at alpha1A adrenoceptor in Wistar rat vas deferens assessed as noradrenaline induced contractions after 30 mins. Format: functional, tissue-based. The essentials: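 Prostatic portions (2 cm) of vas deferens from male Wistar rats (275–300 g) were held under 0.35 g tension in Tyrode solution at 37 °C with cocaine present. Tissues were equilibrated 45 min, primed twice with noradrenaline, then given a cumulative isotonic noradrenaline curve.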

With `CCOc1ccccc1OCCN[C@H](C)Cc1ccc(OC)c(S(N)(=O)=O)c1` [TAMSULOSIN], the inhibition constant Ki in experiment [1] was 0.631 nM; in experiment [4] it was 0.1 nM. Moreover, the negative logarithm of the Kb (pKb) in experiment [2] is 9.3; in experiment [3], 10; in experiment [5], 9.46.
